# In the library only some 1.8% were active in any assay of this set; here they are far more common.
# SKN-1 block: inhibitors of C. elegans SKN-1; C. elegans VP596 Pgst-4::GFP/RFP ratio, acrylamide-induced, 24 h; inhibition, % at 21.8 µM; 360,000 compounds, 0.49% hits; AID 624304;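 active = interference check ratio from 0.5 to 1.5 plus GFP to RFP signal ratio inhibition reaching or exceeding a fixed threshold, cut at about 30% in these data, passing the limit was not always enough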
# DAGLB inhibitor: diacylglycerol lipase beta (human) inhibition; HEK293T DAGLB membrane lysate, EnzChek fluorogenic substrate; inhibition, % at 5.17 µM; 340,000 compounds, 0.059% hits; AID 504411; in the data active = inhibition above about 34%;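 also: 0% = enzyme with vehicle and 100% = wells lacking enzyme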
# Target sequence (Q8NCG7 whole entry, looked up): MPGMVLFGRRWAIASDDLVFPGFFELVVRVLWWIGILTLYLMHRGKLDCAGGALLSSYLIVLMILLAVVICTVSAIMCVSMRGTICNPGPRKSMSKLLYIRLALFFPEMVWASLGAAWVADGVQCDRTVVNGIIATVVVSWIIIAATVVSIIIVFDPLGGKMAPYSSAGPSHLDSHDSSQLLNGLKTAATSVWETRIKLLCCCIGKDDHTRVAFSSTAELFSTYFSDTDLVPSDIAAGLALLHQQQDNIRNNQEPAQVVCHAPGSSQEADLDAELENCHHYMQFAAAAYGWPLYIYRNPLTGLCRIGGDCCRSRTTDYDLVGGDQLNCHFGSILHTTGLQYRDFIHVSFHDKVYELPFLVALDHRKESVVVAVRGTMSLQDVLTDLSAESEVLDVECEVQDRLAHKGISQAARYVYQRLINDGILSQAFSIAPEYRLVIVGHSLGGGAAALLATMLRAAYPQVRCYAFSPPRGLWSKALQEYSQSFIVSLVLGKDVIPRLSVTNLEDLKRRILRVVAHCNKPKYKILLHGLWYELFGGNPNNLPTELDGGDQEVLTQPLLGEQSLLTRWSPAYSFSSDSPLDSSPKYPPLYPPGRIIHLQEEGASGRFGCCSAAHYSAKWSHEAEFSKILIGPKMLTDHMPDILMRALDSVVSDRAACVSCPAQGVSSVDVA
# MT1-MMP act inh: MT1-MMP (human) activation inhibition; P50281; 360,000 compounds, 0.061% hits; GFP/RFP ratio change, % at 20 µM; HT1080 RFP-PRO-GFP cells, GFP/RFP ratio fluorescence, overnight; percent of plate control window, DMSO zero;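 active = GFP/RFP ratio change of at least 30% with cell ATP level not reduced by more than half and red fluorescence within 50% of control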
#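 Compound: 20 µM single dose, 1% DMSO / System: HT1080 RFP-PRO-GFP cells / Controls: DMSO and RFP-L50D-GFP cell wells / Read-out basis: GFP/RFP fluorescence ratio / Schedule: overnight compound exposure at 37 °C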
# iPSC survival up: enhancers of human iPSC single-cell survival. 360,000 compounds, 0.044% hits. survival enhancement, % at 20 µM. hiPSC single-cell survival, ATPlite luminescence; 100% = ROCK inhibitor wells, 0% = DMSO; in the data active = survival enhancement above about 18%;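 also: cells exposed to compounds for 16 hours before the ATP read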
# Cneo AK release: causes C. neoformans cell lysis; AID 651654; 360,000 compounds, 0.2% hits; adenylate kinase release luminescence, 4 h; normalised: neutral wells 0, clomiphene wells 100; lysis activity, % at 15 µM;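 active = mean lysis activity across replicates of at least 80%, whatever share of replicates individually reach that level; inactive = mean lysis activity below 80%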
#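 Signal: Adenylate kinase release luminescence | Assay system: Log-phase Cryptococcus neoformans yeast cells | Input: Cells at 5 × 10^6 per mL | Buffer or medium: Fresh YPD growth medium | Compound: Single dose | Schedule: Static 4 h at 37 °C with compound, 1 h detection | Controls: Clomiphene | Read-out: Luminescence rise reflecting yeast cell lysis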
# Ecoli rRNA inh: inhibitors of bacterial rRNA selective over humanized ribosomes; E. coli WT GFP vs humanized-ribosome RFP mutants, fluorescence, 24 h; stronger effect = lower value; DMSO median 0, no signal -100; GFP signal change (wild-type ribosome), % (concentration not given with the values); 350,000 compounds, 1.6% hits; AID 720706;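 active = significant combined selectivity score with lowered wild-type GFP, culture density cut under 30%, mutant RFP and density less affected; inactive = any of these conditions unmet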
# Active calls of the source: *; . = no result given.
SMILES,SKN-1 block,DAGLB inhibitor,MT1-MMP act inh,iPSC survival up,Cneo AK release,Ecoli rRNA inh
C[C@@H]1CN([C@H](C)CO)C(=O)c2cc(NC(=O)Nc3cccc4ccccc34)ccc2O[C@@H](C)CCCCO[C@H]1CN(C)Cc1ccncc1,.,.,.,.,6,-4
CCN(c1ccccc1)S(=O)(=O)c1cccc(C(=O)Nc2ccc(C)cn2)c1,48*,-3,2,1,0,-9
O=C1/C(=C/c2cccs2)SC(=S)N1NS(=O)(=O)c1ccccc1,19,17,0,0,-1,-27*
CCCNC(=O)c1cc2c(c(-c3cccc(-c4ccncc4)c3)n1)[C@@H](CCO)N(S(=O)(=O)CC)C2,.,.,.,.,.,-2
COC(=O)C1=CN(C(C)c2ccccc2)C=C(C(=O)OC)C1c1cc(OC)c(OC)c(OC)c1 (stereo not drawn),-4,-2,-3,-1,0,-22*
CO[C@H]1CN(C)C(=O)c2ccc(NC(=O)C3CC3)cc2OC[C@H](C)N(C(=O)c2ccccc2)C[C@H]1C,.,.,.,.,9,-1
CCCNC(=O)C[C@H]1CC[C@H]2[C@H](COc3ccc(NC(=O)CCC)cc3C(=O)N2C)O1,.,.,.,.,0,1
Cc1cc2c(NC(=O)Nc3ccccc3)cccc2nn1,5,1,6,0,12,-5
O=C1N=C(N2CCN(c3ccccc3)CC2)S/C1=C/c1ccco1,-7,1,6,1,-2,-38*
C[C@@H]1CN([C@@H](C)CO)C(=O)c2cc(NS(=O)(=O)c3ccc(F)cc3)ccc2O[C@@H](C)CCCCO[C@H]1CN(C)S(=O)(=O)c1ccc(F)cc1,.,.,.,.,101*,-4
CN1CCN(CC(=O)n2c3c(c4ccccc42)CCCC3)CC1,9,-3,-4,-2,.,.
COc1ccccc1N(CC(=O)NCCSCc1ccccc1)S(=O)(=O)c1ccccc1,-5,-5,1,-2,3,-15*
COCC(=O)N1C[C@H](C)[C@@H](OC)CN(C)C(=O)c2cc(NC(=O)Nc3ccccc3)ccc2OC[C@@H]1C,.,.,.,.,4,1
CCc1cnc(N2[C@H](C#N)[C@@H](c3ccc(C#CC(C)C)cc3)[C@@H]2CO)s1,.,.,.,.,0,-2
Cc1ccc(C2=C(O)c3ccccc3C(=O)C2=O)cc1,22,2,1,0,-1,-9
O=C(NC12CC3CC(CC(C3)C1)C2)N1CCN(c2ncccn2)CC1,-6,3,.,-3,.,-21*
Cc1ccc(CCSc2ccc(C(C)C)cc2)cn1,8,-3,0,-1,-1,-19
COc1ccc(-c2csc(C3=C(O)CN(C(C)C)C3=N)n2)cc1OC,3,3,9,-1,-1,-35*
Clc1ccc(SCc2cc(-c3ccc(Cl)cc3)on2)cc1,53*,-23,-2,1,6,.
CCCCN(C)CCNC(=O)c1cc2cc3ccc(OC)cc3nc2o1,13,3,5,0,-2,-3
O=C(C[C@H]1C[C@H]2c3cc(NC(=O)NC4CCCC4)ccc3O[C@H]2[C@@H](CO)O1)NCC1CC1,.,.,.,.,6,-1
Cc1ccc(S(=O)(=O)N[C@H](C(=O)OCC(=O)NC(=O)NCc2ccco2)C(C)C)cc1,0,0,3,24*,.,-7
NS(=O)(=O)c1ccc2c(c1)C(=NO)c1cc(S(N)(=O)=O)ccc1-2,9,-1,4,0,7,-10
COc1ccc2c3c([nH]c2c1)[C@@H](CO)N(C(=O)C1CCOCC1)CC31CCN(C)CC1,.,.,.,.,.,3
CC(C)NC(=O)NCC[C@H]1CC[C@H](NC(=O)CN(C)C)[C@H](CO)O1,.,.,.,.,102*,-1
SMILES,SKN-1 block,DAGLB inhibitor,MT1-MMP act inh,iPSC survival up,Cneo AK release,Ecoli rRNA inh
CCOc1cc(CNCCSc2nnnn2C)cc(Br)c1OCc1ccccc1F,39*,-5,-2,4,2,.
O=C(NC1CCCC1)C1C(c2ccc(C(F)(F)F)cc2)=Nc2ccccc2N1C(=O)c1ccco1 (stereo not drawn),41*,.,-1,.,.,.
CCCSc1nc2c(cnn2-c2ccccc2)c(=O)n1N,8,2,0,-1,1,-19*
O=C(COc1ccc(Cl)cc1Cl)NC(=S)N1CCCc2ccccc21,5,1,-1,-1,.,-26*
Cc1cccc(-n2c(-c3ccco3)n[nH]c2=S)c1,10,2,2,-1,-3,.
COc1cccc(-n2cnnn2)c1,40*,-2,-3,-1,.,.
CCCC(=O)Nc1ccc2c(c1)OC[C@@H](C)N(CCC(F)(F)F)C[C@@H](C)[C@H](OC)CN(C)C2=O,.,.,.,.,.,-2
Cc1cc(OCc2cccc(Cl)c2)c(C)cc1CN1CCOCC1,72*,-4,-2,2,-7,-25
CC(=O)c1ccc(OCc2cc(C(=O)N3CCC(c4ccncc4)CC3)no2)cc1,4,-1,-11,0,-1,-4
CC(C)(C)c1cccc(C2(O)C(=O)c3ccccc3C2=O)c1O,0,-7,0,0,.,-38*
COc1ccc(-c2nnc(-c3ccc(Br)o3)o2)cc1OC,36*,-4,2,-2,0,.
O=c1c2ccccc2c(C=NCCCN2CCOCC2)c(O)n1Cc1ccc2c(c1)OCO2,-17,0,-1,0,.,-29*
Cc1noc(C)c1CSCC(=O)Nc1nc2ccccc2s1,2,3,0,0,0,-23*
C[C@@H](NC(=O)C[C@@H]1CC[C@H]2[C@@H](COC[C@@H](O)CN2Cc2cc(F)ccc2F)O1)c1ccccc1,.,.,.,.,101*,-1
C[C@@H]1CN([C@@H](C)CO)C(=O)Cc2cc(NC(=O)NC3CCCCC3)ccc2O[C@@H]1CN(C)S(=O)(=O)c1cn(C)cn1,.,.,.,.,3,6
O=C(Nc1nnc(S(=O)(=O)Nc2ccccc2)s1)c1ccccc1Cl,1,5,-5,0,8,5
CCOC(=O)C1CCCN(C(=O)c2ccc3nc(-c4cccc(OC)c4)oc3c2)C1 (stereo not drawn),-6,-6,-1,0,-4,-35*
COc1ccc(-c2ccc3c(c2)O[C@H](CN(C)C)[C@@H](C)CN([C@@H](C)CO)S3(=O)=O)cc1,.,.,.,.,2,-2
COC(=O)c1ccc(-c2ccc(Cl)cc2)nc1C,51*,-9,-2,0,0,.

# Assay outcomes from PubChem.
